Assays:
Assay type in all cases: functional
Details in all cases: 72 h, time 3 day
[1] = tested on: Mycolicibacterium smegmatis; assay: Antimicrobial activity against Mycobacterium smegmatis assessed as bacterial growth inhibition preincubated with PLE for 1 hr measured after 3 days by multimode plate reader analysis
Procedure, shortened: (§1)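 MIC99 in M. smegmatis with esterase pretreatment. The highest-concentration sample (50 μg/mL) was preincubated 1 h at RT with pig liver esterase (0.1 mg/mL), alone or with PMSF (1 mM), before serial dilution and 1:1 mixing with M. smegmatis in Middlebrook (final 25 to 0.012 μg/mL). Growth read as A600 after 72 h at 37 °C, 225 rpm.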

[2] = tested on: Mycolicibacterium smegmatis; assay: Antimicrobial activity against Mycobacterium smegmatis assessed as bacterial growth inhibition measured after 3 days by multimode plate reader analysis
Procedure, shortened: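 MIC99 in M. smegmatis broth. Compounds serially diluted in Middlebrook media, then diluted 1:1 with M. smegmatis in Middlebrook (final 25 μg/mL to 0.012 μg/mL). Plates grown 72 h at 37 °C, 225 rpm; growth read as A600.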

[3] = tested on: Mycolicibacterium smegmatis; assay: Antimicrobial activity against Mycobacterium smegmatis assessed as bacterial growth inhibition preincubated with PLE and PMSF for 1 hr measured after 3 days by multimode plate reader analysis; procedure, shortened: as §1

MIC99 [1] [µg/mL]	MIC99 [2] [µg/mL]	MIC99 [3] [µg/mL]	Compound
0.78	13	25	CC[C@@H](COC(=O)C1(C)CC1)NCCN[C@@H](CC)COC(=O)C1(C)CC1.Cl.Cl
0.2	1.6	0.78	CCC(CC)C(=O)OC[C@H](CC)NCCN[C@@H](CC)COC(=O)C(CC)CC.Cl.Cl
0.39	3.1	6.2	CC[C@@H](COC(=O)C1CCC1)NCCN[C@@H](CC)COC(=O)C1CCC1.Cl.Cl
0.098	6.3	1.6	CC[C@@H](COC(=O)C1CCCC1)NCCN[C@@H](CC)COC(=O)C1CCCC1.Cl.Cl
0.2	6.3	0.39	CC[C@@H](COC(=O)CC(C)C)NCCN[C@@H](CC)COC(=O)CC(C)C.Cl.Cl
0.39	6.3	6.3	CC[C@@H](COC(=O)C(C)C)NCCN[C@@H](CC)COC(=O)C(C)C.Cl.Cl
0.78	0.78	0.78	CCC(=O)OC[C@H](CC)NCCN[C@@H](CC)COC(=O)CC.Cl.Cl
0.78	6.3	6.3	CC[C@@H](COC(=O)C(C)(C)C)NCCN[C@@H](CC)COC(=O)C(C)(C)C.Cl.Cl
0.098	0.098	0.098	CC[C@@H](CO)NCCN[C@@H](CC)CO.Cl.Cl [ETHAMBUTOL HYDROCHLORIDE]
